The subject of one assay is HeLa. The assay is described as follows: Cytotoxicity against human HeLa cells after 3 days by MTT assay. It counts as functional, cell-based. To be noted: 72 h. The essentials: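 HeLa cells grown in DMEM with 10% fetal calf serum, penicillin and streptomycin, 37 °C, 5% CO2. Seeded at 3 × 10^3 cells/well, precultured 1 day, then given compounds at various concentrations for 3 days at 37 °C. MTT (0.2 mg/mL in medium) added for 4 h, then DMSO, and OD read at 570 nm.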
On the technique in general: Tetrazolium dyes change colour on reduction, which living cells bring about.

Assay [1] in a line: Inhibition of chymotrypsin like activity of partially purified rat liver proteasome. The format is subcellular. The essentials:
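Enzyme: proteasome-enriched pellet from rat liver homogenate (300 000g, 2 h). Preincubated with inhibitor 10 min at 30 °C in 50 mM Tris-HCl pH 7.8, 1 mM DTT, 5 mM EDTA, 0.02% SDS. Then 0.05 mM Suc-LLVY-MCA added, 1 h at 30 °C, stopped with 10% SDS, AMC fluorescence read (ex 380/em 460 nm). IC50 from duplicate measurements.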

For another assay, the species on record is Rattus norvegicus. In words: Inhibition of chymotrypsin like activity of partially purified rat liver proteasome at 100 ug/mL. The format is subcellular. The essentials:
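Enzyme: proteasome-enriched pellet from rat liver (300 000g, 2 h). Preincubated with test material 10 min at 30 °C in 50 mM Tris-HCl pH 7.8, 1 mM DTT, 5 mM EDTA, 0.02% SDS. Then 0.05 mM Suc-LLVY-MCA added for 1 h at 30 °C. Stopped with 10% SDS and AMC fluorescence read (ex 380/em 460 nm).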

Converted amounts (≈) assume the structure as drawn. The source made the active and inactive calls. The calls are words filed in the database; no cut-off is given here.

In general, IC50 refers to the midpoint of a concentration-inhibition curve. Low values mean greater potency, high ones weaker potency. As for `CC(=O)O[C@@H]1[C@@H]2[C@@H](OC(C)=O)C=C3[C@H]([C@H](O)C[C@]4(C)[C@@H]([C@H](C)[C@H](O)CCC(C)C)CC[C@@H]34)[C@@]2(C)CC[C@@H]1OC(C)=O` [AGOSTEROL A], the IC50 came out at 25 µg/mL (≈ 43.3 µM) with HeLa and 50 µg/mL (≈ 86.7 µM) in assay [1].
Taken in the same sequence, the figures for `CC(=O)O[C@@H]1[C@@H]2[C@@H](OC(C)=O)C=C3[C@H]([C@H](O)C[C@]4(C)[C@@H]([C@H](C)[C@H](O)CCC(C)C)CC[C@@H]34)[C@@]2(C)CC[C@@H]1O` [AGOSTEROL F] were 16 µg/mL (≈ 29.9 µM) and 35 µg/mL (≈ 65.5 µM).
Take `CC(=O)O[C@@H]1[C@@H]2[C@@H](OC(C)=O)C=C3[C@H]([C@H](OC(C)=O)C[C@]4(C)[C@@H]([C@H](C)[C@H](O)CCC(C)C)CC[C@@H]34)[C@@]2(C)CC[C@@H]1O` [AGOSTEROL G]: the IC50 stood at 8.8 µg/mL (≈ 15.3 µM) in the assay with HeLa and 100 µg/mL (≈ 173 µM) in assay [1].
Taken in the same sequence, the figures for `CC(=O)O[C@@H]1[C@@H]2[C@@H](OC(C)=O)C=C3[C@H](CC[C@]4(C)[C@@H]([C@@](C)(O)[C@H](O)CCC(C)C)CC[C@@H]34)[C@@]2(C)CC[C@@H]1O` [AGOSTEROL C2] were over 25 µg/mL and 23 µg/mL (≈ 43 µM).
For `CC(=O)O[C@@H]1[C@@H]2[C@@H](OC(C)=O)C=C3[C@H](CC[C@]4(C)[C@@H]([C@@](C)(O)[C@H](O)CCC(C)C)CC[C@@H]34)[C@@]2(C)CC[C@@H]1OC(C)=O` [AGOSTEROL D2], the IC50 with HeLa stood at 23 µg/mL (≈ 39.9 µM); in assay [1] it was 90 µg/mL (≈ 156 µM).
Taken in the same sequence, the figures for `CC(=O)O[C@@H]1[C@@H]2[C@@H](OC(C)=O)C=C3[C@H](CC[C@]4(C)[C@@H]([C@H](C)[C@H](O)CCC(C)C)CC[C@@H]34)[C@@]2(C)CC[C@@H]1O` [AGOSTEROL C] were 22 µg/mL (≈ 42.4 µM) and 10 µg/mL (≈ 19.3 µM).
As for `C/C=C(\C[C@@H](O)[C@@H](C)[C@H]1CC[C@H]2C3=C[C@H](OC(C)=O)[C@H]4[C@@H](OC(C)=O)[C@@H](OC(C)=O)CC[C@]4(C)[C@H]3[C@H](O)C[C@]12C)C(C)C` [AGOSTEROL A3], the IC50 with HeLa came to 10 µg/mL (≈ 16.6 µM). Also, the outcome in the assay filed under Rattus norvegicus was inactive.
Taken in the same sequence, the figures for `C/C=C(\C[C@@H](O)[C@@H](C)[C@H]1CC[C@H]2C3=C[C@H](OC(C)=O)[C@H]4[C@@H](OC(C)=O)[C@@H](OC(C)=O)CC[C@]4(C)[C@@]3(O)CC[C@]12C)C(C)C` [AGOSTEROL E3] were 14 µg/mL (≈ 23.2 µM) and “inactive”.
The like results for `CC(=O)O[C@@H]1[C@@H]2[C@@H](OC(C)=O)C=C3[C@@H]4CC[C@H]([C@H](C)[C@H](O)CCC(C)C)[C@@]4(C)CC[C@]3(O)[C@@]2(C)CC[C@@H]1OC(C)=O` [AGOSTEROL E] were, in that order, 25 µg/mL (≈ 43.3 µM) and “inactive”.
For the compound `C=C(CC(O)C(C)(O)[C@H]1CC[C@H]2C3=C[C@H](OC(C)=O)[C@H]4[C@@H](OC(C)=O)[C@@H](O)CC[C@]4(C)[C@H]3CC[C@]12C)C(C)C` (stereo not given in full) [AGOSTEROL C7], the IC50 with HeLa was over 25 µg/mL; in assay [1], 20 µg/mL (≈ 36.6 µM).
